Screens as filed in PubChem BioAssay.
Most compounds without a hit are left out; they make up all but 1.5% or so of the library.
CXCR6 block: CXCR6 (human) receptor inhibition; O00574; CHO-K1 PathHunter CXCR6 beta-arrestin, luminescence; inhibition, % at 20 µM; hit rate 0.36% among 360,000; AID 602244; in the data active means inhibition above about 34%, passing the limit was not always enough;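 further: antagonist mode with CXCL16 agonist at 10 nM final; 0% = 10 nM CXCL16 with DMSO and 100% = unstimulated wells without agonist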
NTR1 agonist: activates human neurotensin receptor 1; P30989; NTR1-U2OS beta-arrestin-GFP spot imaging, agonist mode; activation, % at 20 µM; hit rate 0.17% among 330,000; AID 493036;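 active means activation at or above 40% of the spot to cytoplasm intensity ratio, with at least 20 cells analyzed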;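 further: 0% = DMSO without peptide and 100% = 100 nM NTR1 peptide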
APJ ag: activates the human apelin receptor APJ. hit rate 0.11% among 330,000. P35414. CHO-K1 APJ PathHunter beta-arrestin, luminescence; 0% DMSO wells, 100% apelin. activation, % at 20 µM;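 active means activation more than six SD over the plate average, tested at 20 µM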;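 further: 0% = DMSO alone and 100% = apelin-13 at 10 nM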
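Material: CHO-K1 APJ beta-arrestin complementation cell line; Input: cell density 1000 per well; Incubation: compound stimulation 90 min at 25 °C, detection 60 min; Signal: luminescence from split beta-galactosidase complementation, Galacton Star/Emerald II substrate; Controls: DMSO-only wells as negative, 10 nM Apelin-13 as positive control.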
CCR6 antagonist: CCR6 (human) receptor antagonism. P51684. CHO-K1 CCR6 PathHunter beta-arrestin, luminescence, CCL20-stimulated. inhibition, % at 20 µM. hit rate 0.49% among 340,000;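 active means compounds whose inhibition of the agonist-driven luminescence signal at 20 µM reaches about 50%, limit read from the data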;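 further: cells stimulated with CCL20 at 14 nM final; plate controls were DMSO with CCL20 for no effect and DMSO without agonist for full effect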
m5-HT2A agonist: activates the mouse 5-HT2A serotonin receptor; P35363; CHO-K1 mHTR2A beta-arrestin complementation, luminescence; percent of 30 µM serotonin response; activation, % at 7.6 µM; hit rate 0.66% among 360,000; AID 624169;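 active means activation above a run cutoff, the mean activation of all tested compounds plus 3 SD, cut at about 14% in these data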;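 further: 0% = plate median of compound wells and 100% = 30 µM serotonin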
APJ antagonist: APJ receptor antagonism; inhibition, % at 20 µM; CHO-K1 APJ beta-arrestin complementation, luminescence; AID 2521; P35414; hit rate 0.32% among 330,000;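 active means inhibition above about 40% at 20 µM, limit read from the data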;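 further: cells challenged with 10 nM apelin-13 agonist together with compound; plate controls were apelin-13 plus DMSO wells for no effect and DMSO wells lacking apelin-13 for full effect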
OPRM1 ag: counter-screen for mouse HTR2A agonists: human mu opioid receptor agonists | hit rate 5.3% among 2,300 | activation, % at 9.3 µM | AID 624380 | shares compounds with m5-HT2A agonist | U2OS OPRM1 beta-arrestin PathHunter, luminescence; DMSO 0%, DAMGO 9.3 µM 100%;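 active means mean activation above the mean of DMSO-only wells plus 3 SD, cut at about 0.5% in these data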
Target sequence (P35372 whole entry, looked up): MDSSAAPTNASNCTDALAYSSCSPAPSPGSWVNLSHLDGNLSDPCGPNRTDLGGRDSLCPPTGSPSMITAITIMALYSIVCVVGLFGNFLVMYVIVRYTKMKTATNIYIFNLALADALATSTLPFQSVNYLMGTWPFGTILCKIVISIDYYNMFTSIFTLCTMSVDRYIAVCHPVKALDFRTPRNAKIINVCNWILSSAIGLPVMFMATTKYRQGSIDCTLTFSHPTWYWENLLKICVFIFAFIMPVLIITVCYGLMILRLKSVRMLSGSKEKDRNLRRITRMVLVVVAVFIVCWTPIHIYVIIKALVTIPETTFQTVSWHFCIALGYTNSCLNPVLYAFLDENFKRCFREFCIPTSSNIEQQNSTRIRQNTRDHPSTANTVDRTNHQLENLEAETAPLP
HTR2A ag conf: mouse HTR2A agonism confirmed; shares compounds with m5-HT2A agonist; CHO-K1 PathHunter beta-arrestin recruitment, luminescence; DMSO 0%, 30 µM serotonin 100%; activation, % at 7.6 µM; hit rate 19% among 2,300; AID 624381;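 active means mean activation across triplicates above the hit threshold derived in the original primary screen, cut at about 15% in these data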
Numbers without * were called inactive; x = not tested or not shown.

SMILES	CXCR6 block	NTR1 agonist	APJ ag	CCR6 antagonist	m5-HT2A agonist	APJ antagonist	OPRM1 ag	HTR2A ag conf
CN(C)C(=S)Nc1ccc2c(c1)OCCO2	4	-1	0	-2	-1	10	x	x
Cc1cc(C)c(C)c(Cn2c(CO)nc3ccccc32)c1C	-16	2	-2	-2	15*	17	0	-1
CN1CCN(C(=O)C2=C[C@H](c3ccc(C(F)(F)F)cc3)C[C@H](OCc3ccc(CO)cc3)O2)CC1	1	3	5	-9	-7	0	x	x
CC(C)Oc1ccc(S(=O)(=O)N2CCCCC2)cc1NC(=O)CC1OC(=O)c2ccccc21 (centres undefined)	-1	1	-5	2	-2	15	x	x
OCc1nc2ccccc2n1Cc1ccc(Cl)cc1	-8	1	-3	19	-5	-12	x	x
Cc1ccccc1NC(=S)NC(NC(=O)c1ccco1)C(Cl)(Cl)Cl (centres undefined)	4	1	-4	16	17*	19	-1	-6
CCOC(=O)N1CCN(C(=O)Nc2ccccc2Cl)CC1	-8	-1	-3	-11	-1	-10	x	x
CC1(C)Oc2ccc3ccc(=O)oc3c2/C(=C/Nc2cccc(O)c2)C1=O	9	13	3	8	17*	3	0	4
CC(C)CN(C(=O)CSc1nncn1-c1ccccc1)c1c(N)n(CC(C)C)c(=O)[nH]c1=O	-5	1	-2	2	16*	-26	-1	0
CC(=O)NC(Cc1ccccc1)C(=O)NC1CCN(C(=O)c2ccc([N+](=O)[O-])cc2)CC1 (centres undefined)	2	0	0	9	1	6	x	x
O=C(Nc1ccc(CN2CCOCC2)cc1)c1ccc2ccccc2c1	0	2	-2	21	-7	-10	x	x
Cc1cccc(CN2CCN(C3CN(Cc4ccc(F)cc4)S(=O)(=O)C3)CC2)c1 (centres undefined)	-3	x	x	x	18*	x	-1	1
CSCC[C@H](NC(=O)C1=NN(c2c(F)c(F)cc(F)c2F)C(=O)CC1)c1nc2ccccc2[nH]1	8	0	-1	2	4	-21	x	x
COc1cc(OC)c2c(-c3ccccc3)cc(=O)oc2c1C(CCN1CCN(c2ccccc2)CC1)c1ccc(N(C)C)cc1 (centres undefined)	14	-4	-3	7	17*	1	-1	22*
O=C(O)CCC(=O)N1CCN(c2nc3ccccc3s2)CC1	0	0	-2	1	45*	7	0	12
c1ccc(Cc2nnc(N3CCCCC3)c3ccccc23)cc1	11	4	-2	14	9	20	x	x
COc1ccc(OC)c(N=C2SCCCN2C(=O)c2ccc(N3C(=O)CCC3=O)cc2)c1	x	0	-4	x	x	10	x	x
Cc1ccc(CN2CC(N3CCN(Cc4cccc(C)c4)CC3)CS2(=O)=O)cc1 (centres undefined)	-3	x	x	x	31*	x	0	11
CCOC(=O)[C@@H](CCc1ccccc1)N[C@H](C)C(=O)N1[C@H](C(=O)O)C[C@@H]2CCC[C@@H]21	-1	-1	-1	7	3	-2	x	x
CCOc1ccccc1NC(=S)Nn1cnnc1	6	-2	-8	5	3	17	x	x
CSc1ccc(CCNC(=O)CCc2nnc3ccc(N4CCCCC4)nn23)cc1	1	3	-2	3	20*	-6	0.7*	5
O=C([C@H](Cc1ccccc1)NS(=O)(=O)c1ccc(Cl)cc1)N1CC[C@@]2(O)CCCC[C@H]2C1	-5	0	1	3	17*	-6	-1	-5
COc1cccc(CNC(=O)c2nnn(CC(=O)Nc3cccc(C)c3)c2N)c1	-3	0	-2	9	18*	-17	0	-3
O=C(COC(=O)c1ccc(O)cc1O)Nc1ccc2c(c1)OCCO2	5	2	-3	8	-4	0	x	x
Cc1ccc(C2=C(O)c3ccccc3C(=O)C2=O)cc1	15	1	-3	15	-2	7	x	x
SMILES	CXCR6 block	NTR1 agonist	APJ ag	CCR6 antagonist	m5-HT2A agonist	APJ antagonist	OPRM1 ag	HTR2A ag conf
CCn1c(N2CCN(S(=O)(=O)c3ccc(OC)cc3)CC2)nc2ccccc21	5	0	0	6	17*	7	0	44*
CC1=C(C(=O)OCc2ccccc2)C(c2ccccc2Br)NC(=O)N1 (centres undefined)	-2	1	-2	-7	29*	-8	0	23*
COc1ccc2c(c1O)-c1ccccc1CCN(C)C2	2	-3	-1	-2	-5	-75	x	x
O=C(O)c1cc(Cl)c2c(c1)OCO2	4	0	-2	6	-1	-4	x	x
CC(C)CCN1CC(=O)N2[C@@H](Cc3c([nH]c4ccccc34)C2(C)C)C1=O	-3	0	-2	4	-2	-6	x	x
Cc1ccc(-c2nc3cc(NS(=O)(=O)c4ccc(C)cc4)ccc3o2)cc1	5	20	-2	-11	-6	-1	x	x
CCCCOc1ccc(S(=O)(=O)NC(=O)C2(C)CCN2C(=O)Cc2ccccc2Cl)cc1 (centres undefined)	3	x	x	x	1	x	x	x
C[C@H]1CN([C@@H](C)CO)C(=O)CCCn2nncc2CO[C@H]1CN(C)C(=O)Nc1ccc2c(c1)OCO2	2	x	x	x	2	x	x	x
COc1ccc2[nH]cc(CCNC(=O)c3ccc4ccccc4n3)c2c1	-12	1	1	5	1	13	x	x
Nc1nc(CN2CCN(c3ccccc3F)CC2)nc(Nc2ccc3c(c2)OCCO3)n1	-4	5	-4	13	22*	-10	-1	36*
O=C1C=C(c2n[nH]nc2-c2ccccc2)C[C@@H](c2ccc(F)cc2)C1	3	x	x	x	15*	x	-1	-4
C=CCn1c(O)c2ccc(C(=O)N=NC(=O)COc3ccc(OC)cc3)cc2c1O	-12	0	1	3	-3	-10	x	x
O=C(NC1CC1)c1ccc2c(Cl)c3c(nc2c1)CCCC3	-5	0	0	11	6	-1	x	x
O=c1cc(C(F)(F)F)[nH]c2ccc(C(F)(F)F)cc12	1	0	0	-20	26*	21	0	5
CC(C)(C)C(=O)Nc1ccc(Sc2ccc([N+](=O)[O-])cc2)cc1	11	2	5	-2	5	-8	x	x
CCOCCn1c(SCC(=O)OCc2ccccc2)nc2c1c(=O)[nH]c(=O)n2C	-5	1	-3	3	17*	9	0	1
COc1ccc(NC(=O)c2sc3nc(N4CCOCC4)c4c(c3c2N)CCCC4)cc1	5	x	x	x	-1	x	x	x
